Experimental data taken from ChEMBL document CHEMBL4825665, “Effective degradation of EGFRL858R+T790M mutant proteins by CRBN-based PROTACs through both proteosome and autophagy/lysosome degradation systems” (Eur J Med Chem, 2021).
pIC50: −log10 of the molar value.

Key:
BJ = test: Cytotoxicity against human BJ cells assessed as inhibition of cell growth measured after 72 hrs by CCK-8 assay; format: cell-based
In short: (§1)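 Cells seeded at 3000 cells/well in 96-well plates and treated with graded compound concentrations one day later for 72 h. CCK-8 was added for 1–4 h and absorbance read at 450 nm. Lung cancer lines were kept in RPMI 1640 with 10% fetal calf serum at 37 °C and 5% CO₂.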

[1] = Antiproliferative activity against human PB1 cells assessed as inhibition of cell growth measured after 72 hrs by CCK-8 assay; format: functional, cell-based; conditions: PB1, 72 h; in short: as §1
PC-9 = test: Antiproliferative activity against human PC-9 cells assessed as inhibition of cell growth measured after 72 hrs by CCK-8 assay; format: functional, cell-based; conditions: PC-9, 72 h; in short: as §1
HEK-293T = test: Cytotoxicity against human HEK293T cells assessed as inhibition of cell growth measured after 72 hrs by CCK-8 assay; format: cell-based; in short: as §1
NCI-H1975 = test: Antiproliferative activity against human NCI-H1975 cells assessed as inhibition of cell growth measured after 72 hrs by CCK-8 assay; format: functional, cell-based; conditions: NCI-H1975, 72 h; in short: as §1
HCC827 = test: Antiproliferative activity against human HCC827 cells assessed as inhibition of cell growth measured after 72 hrs by CCK-8 assay; format: functional, cell-based; conditions: HCC827, 72 h; in short: as §1
A549 = test: Antiproliferative activity against human A549 cells assessed as inhibition of cell growth measured after 72 hrs by CCK-8 assay; format: functional, cell-based; conditions: A549, 72 h; in short: as §1
BaF3 = test: Antiproliferative activity against mouse BaF3 cells assessed as inhibition of cell growth measured after 72 hrs by CCK-8 assay; format: functional, cell-based; conditions: BaF3, 72 h; in short: as §1

## C=CC(=O)Nc1cc2c(Nc3ccc(F)c(Cl)c3)ncnc2cc1OCCCN1CCN(C(=O)CCNc2cccc3c2C(=O)N(C2CCC(=O)NC2=O)C3=O)CC1 (stereo not drawn)
BJ
  pIC50: < 5.00
[1]
  pIC50: 6.79
PC-9
  pIC50: 9.01
HEK-293T
  pIC50: < 5.00
NCI-H1975
  pIC50: 6.96

## C=CC(=O)Nc1cc2c(Nc3ccc(F)c(Cl)c3)ncnc2cc1OCCCN1CCN(C(=O)CCCNc2cccc3c2C(=O)N(C2CCC(=O)NC2=O)C3=O)CC1 (stereo not drawn)
BJ
  pIC50: < 5.00
[1]
  pIC50: 6.84
PC-9
  pIC50: 8.86
HEK-293T
  pIC50: 4.83
NCI-H1975
  pIC50: 6.68

## C=CC(=O)Nc1cc2c(Nc3ccc(F)c(Cl)c3)ncnc2cc1OCCCN1CCN(C(=O)CCCCNc2cccc3c2C(=O)N(C2CCC(=O)NC2=O)C3=O)CC1 (stereo not drawn)
BJ
  pIC50: < 5.00
[1]
  pIC50: 6.91
PC-9
  pIC50: 9.35
HEK-293T
  pIC50: < 5.00
NCI-H1975
  pIC50: 7.45

## C=CC(=O)Nc1cc2c(Nc3ccc(F)c(Cl)c3)ncnc2cc1OCCCN1CCNCC1
BJ
  pIC50: 5.56
[1]
  pIC50: 7.48
PC-9
  pIC50: 8.95
HEK-293T
  pIC50: 4.66
NCI-H1975
  pIC50: 6.79

## C=CC(=O)Nc1cc2c(Nc3ccc(F)c(Cl)c3)ncnc2cc1OCCCN1CCOCC1 [CANERTINIB]
HCC827
  pIC50: 9.42
BJ
  pIC50: 5.25
A549
  pIC50: 5.14
[1]
  pIC50: 7.15
BaF3
  pIC50: 8.04
PC-9
  pIC50: 9.07
HEK-293T
  pIC50: 5.22
NCI-H1975
  pIC50: 7.95

## C=CC(=O)Nc1cc2c(Nc3ccc(F)c(Cl)c3)ncnc2cc1OCCCN1CCN(C(=O)CNc2cccc3c2C(=O)N(C2CCC(=O)NC2=O)C3=O)CC1 (stereo not drawn)
BJ
  pIC50: < 5.00
[1]
  pIC50: 6.72
PC-9
  pIC50: 8.30
HEK-293T
  pIC50: < 5.00
NCI-H1975
  pIC50: 6.63
